Laboratory results from ChEMBL document CHEMBL1681754, “Synthesis, structure, molecular docking, and structure-activity relationship analysis of enamines: 3-aryl-4-alkylaminofuran-2(5H)-ones as potential antibacterials” (Bioorg Med Chem, 2011).
Values after ≈ are worked out from the molar mass of the structure shown.

What was measured:
[1] = tested on: Bacillus subtilis; assay: Antimicrobial activity against Bacillus subtilis ATCC 6633 after 24 hrs by MTT assay; assay type: functional; details: ATCC 6633, 24 h
Summary of the method: (§1)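 MTT colorimetric broth microdilution in LB medium. Compounds serially diluted in sterile medium (50% v/v DMSO in PBS). Inoculum approx. 10⁵ cfu/mL, 37 °C for 24 h. Then 50 µL PBS with 2 mg/mL MTT added per well, 4–5 h at room temperature. After a further 12 h at room temperature, OD read at 550 nm to give MIC₅₀.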

[2] = tested on: Staphylococcus aureus; assay: Antimicrobial activity against Staphylococcus aureus ATCC 25923 after 24 hrs by MTT assay; assay type: functional; details: ATCC 25923, 24 h; summary of the method: as §1
[3] = tested on: Candida albicans; assay: Antimicrobial activity against Candida albicans ATCC 10231 after 48 hrs by MTT assay; assay type: functional; details: ATCC 10231, 48 h
Summary of the method: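 Antifungal MTT colorimetric microdilution in RPMI-1640 medium. Compounds serially diluted in sterile medium (50% v/v DMSO in PBS). Inoculum approx. 10⁵ cfu/mL, plates at 27 °C for 48 h. Then PBS with 2 mg/mL MTT added, 4–5 h at room temperature. After a further 12 h, OD read at 550 nm to give MIC₅₀.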

[4] = tested on: Escherichia coli; assay: Antimicrobial activity against Escherichia coli ATCC 35218 after 24 hrs by MTT assay; assay type: functional; details: ATCC 35218, 24 h; summary of the method: as §1
[5] = Inhibition of Staphylococcus aureus tyrosyl-tRNA synthetase by aminoacylation assay
Summary of the method: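 S. aureus TyrRS overexpressed in E. coli and purified (~98% by SDS–PAGE). Enzyme (0.2 nM) preincubated with a range of inhibitor concentrations for 10 min at room temperature, then prewarmed mix added at 37 °C. TCA-precipitated charged tRNA counted by scintillation; IC₅₀ is the concentration halving activity.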

[6] = tested on: Streptococcus pneumoniae; assay: Antimicrobial activity against Streptococcus pneumoniae R6 by broth microdilution method; assay type: functional

CCCCNC1=C(c2ccc(Br)cc2)C(=O)OC1
MIC50 [1]: > 100 µg/mL
MIC50 [2]: > 100 µg/mL
MIC50 [3]: > 100 µg/mL
MIC50 ([4]; read-out: MIC50): > 100 µg/mL

COc1ccc(C2=C(NCCN3CCOCC3)COC2=O)cc1OC
MIC50 [1]: > 100 µg/mL
MIC50 [2]: 68.3 µg/mL (≈ 196 µM)
MIC50 [3]: > 100 µg/mL
MIC50 ([4]; read-out: MIC50): > 100 µg/mL

CN1CCN(C2=C(c3cccc(Cl)c3)C(=O)OC2)CC1
MIC50 [1]: > 100 µg/mL
MIC50 [2]: 65.2 µg/mL (≈ 223 µM)
MIC50 [3]: > 100 µg/mL
MIC50 ([4]; read-out: MIC50): > 100 µg/mL

O=C1OCC(NCCN2CCOCC2)=C1c1ccc(Br)cc1
MIC50 [1]: 24.7 µg/mL (≈ 67.3 µM)
MIC50 [2]: 9.7 µg/mL (≈ 26.4 µM)
MIC50 [3]: 3.5 µg/mL (≈ 9.53 µM)
MIC50 ([4]; read-out: MIC50): > 100 µg/mL
IC50 [5]: 3.3 µM

O=C1OCC(NNc2ccc([N+](=O)[O-])cc2)=C1c1ccc(Br)cc1
MIC50 [1]: 9.5 µg/mL (≈ 24.3 µM)
MIC50 [2]: 0.42 µg/mL (≈ 1.08 µM)
MIC50 [3]: 5.2 µg/mL (≈ 13.3 µM)
MIC50 ([4]; read-out: MIC50): 79.4 µg/mL (≈ 203 µM)
IC50 [5]: 0.12 µM

CC1(C)S[C@@H]2[C@H](NC(=O)Cc3ccccc3)C(=O)N2[C@H]1C(=O)O [PENICILLIN G]
MIC50 [4]: 2.5 µg/mL (≈ 7.48 µM)

COc1ccc(C2=C(NCc3ccccc3)COC2=O)cc1OC
MIC50 [1]: > 100 µg/mL
MIC50 [2]: > 100 µg/mL
MIC50 [3]: > 100 µg/mL
MIC50 ([4]; read-out: MIC50): > 100 µg/mL

N[C@@H](Cc1ccc(O)cc1)C(=O)N[C@H](C(=O)O)[C@H]1[C@H](O)[C@](O)(CO)[C@@H](O)CN1O
IC50 [5]: 0.003 µM
MIC [6]: > 64 µg/mL

O=C1OCC(N2CCCC2)=C1c1cccc(Cl)c1
MIC50 [1]: 87.4 µg/mL (≈ 331 µM)
MIC50 [2]: 12.6 µg/mL (≈ 47.8 µM)
MIC50 [3]: 71.2 µg/mL (≈ 270 µM)
MIC50 ([4]; read-out: MIC50): > 100 µg/mL
IC50 [5]: 5.6 µM

CCCNC1=C(c2cccc(Cl)c2)C(=O)OC1
MIC50 [1]: > 100 µg/mL
MIC50 [2]: 52.4 µg/mL (≈ 208 µM)
MIC50 [3]: > 100 µg/mL
MIC50 ([4]; read-out: MIC50): > 100 µg/mL

CC(=O)N1CCN(c2ccc(OCC3COC(Cn4ccnc4)(c4ccc(Cl)cc4Cl)O3)cc2)CC1 (stereo not given) [KETOCONAZOLE]
MIC50 [3]: 4.4 µg/mL (≈ 8.28 µM)

O=C1OCC(NCCN2CCOCC2)=C1c1cccc(Cl)c1
MIC50 [1]: 27.9 µg/mL (≈ 86.4 µM)
MIC50 [2]: 3.2 µg/mL (≈ 9.91 µM)
MIC50 [3]: 21.3 µg/mL (≈ 66 µM)
MIC50 ([4]; read-out: MIC50): > 100 µg/mL
IC50 [5]: 0.86 µM

CCCCNC1=C(c2ccc(OC)c(OC)c2)C(=O)OC1
MIC50 [1]: > 100 µg/mL
MIC50 [2]: > 100 µg/mL
MIC50 [3]: > 100 µg/mL
MIC50 ([4]; read-out: MIC50): > 100 µg/mL

COc1ccc(C2=C(N3CCCC3)COC2=O)cc1OC
MIC50 [1]: > 100 µg/mL
MIC50 [2]: > 100 µg/mL
MIC50 [3]: > 100 µg/mL
MIC50 ([4]; read-out: MIC50): > 100 µg/mL

O=C1OCC(NCc2ccccc2)=C1c1cccc(Cl)c1
MIC50 [1]: > 100 µg/mL
MIC50 [2]: 25.3 µg/mL (≈ 84.4 µM)
MIC50 [3]: 83.9 µg/mL (≈ 280 µM)
MIC50 ([4]; read-out: MIC50): > 100 µg/mL
IC50 [5]: 8.9 µM

O=C1OCC(N2CCNCC2)=C1c1cccc(Cl)c1
MIC50 [1]: > 100 µg/mL
MIC50 [2]: 37.4 µg/mL (≈ 134 µM)
MIC50 [3]: > 100 µg/mL
MIC50 ([4]; read-out: MIC50): > 100 µg/mL

COc1ccc(C2=C(N3CCOCC3)COC2=O)cc1OC
MIC50 [1]: > 100 µg/mL
MIC50 [2]: > 100 µg/mL
MIC50 [3]: > 100 µg/mL
MIC50 ([4]; read-out: MIC50): > 100 µg/mL

O=C1OCC(N2CCCCC2)=C1c1cccc(Cl)c1
MIC50 [1]: 41.6 µg/mL (≈ 150 µM)
MIC50 [2]: 7.5 µg/mL (≈ 27 µM)
MIC50 [3]: 33.1 µg/mL (≈ 119 µM)
MIC50 ([4]; read-out: MIC50): > 100 µg/mL
IC50 [5]: 2.8 µM

NC[C@H]1O[C@H](O[C@H]2[C@H](O)[C@@H](O[C@H]3O[C@H](CO)[C@@H](O)[C@H](N)[C@H]3O)[C@H](N)C[C@@H]2N)[C@H](O)[C@@H](O)[C@@H]1O [KANAMYCIN]
MIC50 [1]: 0.43 µg/mL (≈ 0.888 µM)
MIC50 [2]: 1 µg/mL (≈ 2.06 µM)

CCCCNC1=C(c2cccc(Cl)c2)C(=O)OC1
MIC50 [1]: > 100 µg/mL
MIC50 [2]: > 100 µg/mL
MIC50 [3]: 9.08 µg/mL (≈ 34.2 µM)
MIC50 ([4]; read-out: MIC50): > 100 µg/mL

CN(C)C1=C(c2cccc(Br)c2)C(=O)OC1
MIC50 [1]: > 100 µg/mL
MIC50 [2]: 61.4 µg/mL (≈ 218 µM)
MIC50 [3]: > 100 µg/mL
MIC50 ([4]; read-out: MIC50): > 100 µg/mL

O=C1OCC(N2CCNCC2)=C1c1ccc(Br)cc1
MIC50 [1]: 78.5 µg/mL (≈ 243 µM)
MIC50 [2]: 54.7 µg/mL (≈ 169 µM)
MIC50 [3]: 77.4 µg/mL (≈ 239 µM)
MIC50 ([4]; read-out: MIC50): > 100 µg/mL

O=C1OCC(N2CCOCC2)=C1c1cccc(Cl)c1
MIC50 [1]: 93.1 µg/mL (≈ 333 µM)
MIC50 [2]: 25.7 µg/mL (≈ 91.9 µM)
MIC50 [3]: 74.6 µg/mL (≈ 267 µM)
MIC50 ([4]; read-out: MIC50): > 100 µg/mL
IC50 [5]: 10.8 µM

COc1ccc(C2=C(N3CCCCC3)COC2=O)cc1OC
MIC50 [1]: > 100 µg/mL
MIC50 [2]: > 100 µg/mL
MIC50 [3]: > 100 µg/mL
MIC50 ([4]; read-out: MIC50): > 100 µg/mL

O=C1OCC(NNc2ccc([N+](=O)[O-])cc2)=C1c1ccccc1
MIC50 [1]: 15.6 µg/mL (≈ 50.1 µM)
MIC50 [2]: 0.85 µg/mL (≈ 2.73 µM)
MIC50 [3]: 13.1 µg/mL (≈ 42.1 µM)
MIC50 ([4]; read-out: MIC50): > 100 µg/mL
IC50 [5]: 0.24 µM

O=C1OCC(NC2CCCCC2)=C1c1ccc(Br)cc1
MIC50 [1]: 86.7 µg/mL (≈ 258 µM)
MIC50 [2]: 27.8 µg/mL (≈ 82.7 µM)
MIC50 [3]: 62.8 µg/mL (≈ 187 µM)
MIC50 ([4]; read-out: MIC50): > 100 µg/mL
IC50 [5]: 14.5 µM

O=C1OCC(NCc2ccccc2)=C1c1ccc(Br)cc1
MIC50 [1]: > 100 µg/mL
MIC50 [2]: 57.6 µg/mL (≈ 167 µM)
MIC50 [3]: > 100 µg/mL
MIC50 ([4]; read-out: MIC50): > 100 µg/mL

CN(C)C1=C(c2ccc(Br)cc2)C(=O)OC1
MIC50 [1]: > 100 µg/mL
MIC50 [2]: > 100 µg/mL
MIC50 [3]: > 100 µg/mL
MIC50 ([4]; read-out: MIC50): > 100 µg/mL

COc1ccc(C2=C(NC3CCCCC3)COC2=O)cc1OC
MIC50 [1]: > 100 µg/mL
MIC50 [2]: > 100 µg/mL
MIC50 [3]: > 100 µg/mL
MIC50 ([4]; read-out: MIC50): > 100 µg/mL

O=C1OCC(N2CCCC2)=C1c1ccc(Cl)cc1
MIC50 [1]: > 100 µg/mL
MIC50 [2]: 88.4 µg/mL (≈ 335 µM)
MIC50 [3]: > 100 µg/mL
MIC50 ([4]; read-out: MIC50): > 100 µg/mL

COc1ccc(C2=C(N3CCNCC3)COC2=O)cc1OC
MIC50 [1]: > 100 µg/mL
MIC50 [2]: > 100 µg/mL
MIC50 [3]: > 100 µg/mL
MIC50 ([4]; read-out: MIC50): > 100 µg/mL

CCCNC1=C(c2ccc(Br)cc2)C(=O)OC1
MIC50 [1]: > 100 µg/mL
MIC50 [2]: 87.2 µg/mL (≈ 294 µM)
MIC50 [3]: > 100 µg/mL
MIC50 ([4]; read-out: MIC50): > 100 µg/mL

O=C1OCC(N2CCOCC2)=C1c1ccc(Br)cc1
MIC50 [1]: 91.8 µg/mL (≈ 283 µM)
MIC50 [2]: 42.6 µg/mL (≈ 131 µM)
MIC50 [3]: 89.7 µg/mL (≈ 277 µM)
MIC50 ([4]; read-out: MIC50): > 100 µg/mL

O=C1OCC(N2CCCC2)=C1c1ccc(Br)cc1
MIC50 [1]: 50 µg/mL (≈ 162 µM)
MIC50 [2]: 37.1 µg/mL (≈ 120 µM)
MIC50 [3]: 49.8 µg/mL (≈ 162 µM)
MIC50 ([4]; read-out: MIC50): > 100 µg/mL

O=C1OCC(N2CCCCC2)=C1c1ccc(Br)cc1
MIC50 [1]: > 100 µg/mL
MIC50 [2]: 21.8 µg/mL (≈ 67.7 µM)
MIC50 [3]: 74.4 µg/mL (≈ 231 µM)
MIC50 ([4]; read-out: MIC50): > 100 µg/mL
IC50 [5]: 7.7 µM
